Measurements taken from ChEMBL document CHEMBL1148198, “Inhibition of HIV-1 envelope-mediated fusion by synthetic batzelladine analogues” (J Nat Prod, 2004).
Calls of active or inactive are those of the source. The calls are words filed in the database; no cut-off is given here.

test system: Human immunodeficiency virus 1; assay: (§1) Inhibition of HIV1 envelope glycoprotein gp160-mediated cell fusion by cell-cell fusion assay
Procedure, shortened: (§2)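 Cell-cell fusion driven by HIV-1 Env from LAV (X4) and SF162 (R5) strains. Inhibitor added to wells at increasing concentrations; run in duplicate on at least two separate days. Percent fusion fitted by nonlinear least squares to % fusion = 100/(1 + KA[I]), where KA is the equilibrium association constant for inhibitor binding to gp120.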

SMILES	Activity
CCCCCCCCC[C@H]1C[C@H]2CC[C@H]3C(C(=O)OCCCCCCCCOC(=O)C4=C(C)NC5=[N+]6[C@H](CC[C@@H]46)C[C@H](CCCCCCCCC)N5)=C(C)NC(=[N+]23)N1	inactive
CCCCCCCCC[C@H]1C[C@H]2CC[C@H]3C(C(=O)OCc4ccc(COC(=O)C5=C(C)NC6=[N+]7[C@H](CC[C@@H]57)C[C@H](CCCCCCCCC)N6)cc4)=C(C)NC(=[N+]23)N1	inactive

test system: not listed separately; assay: as §1; parameters: species or system Human immunodeficiency virus 1; procedure, shortened: as §2

SMILES	IC50
CCCCCCCCC[C@@H]1C[C@@H]2CC[C@H]3[C@H](C(=O)O[C@H](C)CCCCC[C@@H]4C[C@@H]5CC[C@@H]6C[C@H](C)NC(=[N+]65)N4)[C@H](C)NC(=[N+]23)N1	2.5 µM
CCCCCCCCC[C@@H]1C[C@@H]2CC[C@H]3C(C(=O)O[C@@H](C)CCCCC[C@@H]4C[C@@H]5CC[C@@H]6C[C@H](C)NC(=[N+]65)N4)=C(C)NC(=[N+]23)N1	1.8 µM
C=CCOC(=O)C1=C(CCCCC[C@@H](C)O[Si](C)(C)C(C)(C)C)NC2=[N+]3[C@H](CC[C@@H]13)C[C@H](C)N2	4.5 µM
CCCCCCCCC[C@@H]1C[C@@H]2CC[C@H]3C(C(=O)OC(C)(C)C)=C(C)NC(=[N+]23)N1	3.5 µM
CC(=O)CC(=O)O[C@@H](C)CCCCC[C@H]1C[C@H]2CC[C@H]3C[C@@H](C)NC(=[N+]23)N1	5.3 µM
CCCCCCCCC[C@H](O)C[C@@H]1CC[C@H]2C(C(=O)O[C@@H](C)CCCCC[C@@H]3C[C@@H]4CC[C@@H]5C[C@H](C)NC(=[N+]54)N3)=C(C)NC(N)=[N+]12	7.7 µM
CCCCCCCCC[C@H](O)C[C@@H]1CC[C@H]2C(C(=O)O[C@H](C)CCCCC[C@H]3C[C@H]4CC[C@H]5C[C@@H](C)NC(=[N+]45)N3)=C(C)NC(N)=[N+]12	6.2 µM
CCCCCCCCC[C@@H]1C[C@@H]2CC[C@H]3[C@H](C(=O)O[C@H](C)CCCCC[C@@H]4C[C@@H]5CC[C@@H]6C[C@H](C)NC(=[N+]65)N4)[C@@H](C)NC(=[N+]23)N1	3 µM
CCCCCCCCC[C@@H]1C[C@@H]2CCC3=C(C(=O)O[C@H](C)CCCCC[C@@H]4C[C@@H]5CC[C@@H]6C[C@H](C)NC(=[N+]65)N4)[C@@H](C)NC(=[N+]32)N1	0.8 µM
CC(=O)CC(=O)O[C@@H](C)CCCCC[C@@H]1C[C@@H]2CC[C@@H]3C[C@H](C)NC(=[N+]32)N1	17 µM

test system: Human immunodeficiency virus 1; assay: Inhibition of HIV1 envelope glycoprotein gp160-mediated cell fusion at 100 µM by cell-cell fusion assay

SMILES	Activity
CCCCCCCCCC1=C(C(=O)OCc2ccc(COC(=O)C3=C(CCCCCCCCC)NC4=[N+]5[C@H](CC[C@@H]35)C[C@H](CCCCCCC)N4)cc2)[C@@H]2CC[C@@H]3C[C@H](CCCCCCC)NC(=[N+]32)N1	inactive
CCCCCCCCC[C@H]1C[C@H]2CC[C@H]3C(C(=O)OCc4ccc(COC(=O)C5=C(C)NC6=[N+]7[C@H](CC[C@@H]57)C[C@H](CCCCCCCCC)N6)cc4)=C(C)NC(=[N+]23)N1	inactive
